We go through 14 compounds from ChEMBL document CHEMBL4602686, “A Meroisoprenoid, Heptenolides, and C-Benzylated Flavonoids from Sphaerocoryne gracilis ssp. gracilis” (J Nat Prod, 2020).

In data set [1] the test system is Plasmodium falciparum. As to the kind of experiment: Antimalarial activity against chloroquine-sensitive Plasmodium falciparum 3D7 assessed as reduction in parasite rowth incubated for 72 hrs by DAPI staining based fluorescence assay. In kind it is functional, organism-based. The conditions noted are these: 3D7, 72 h.
The test system of data set [2] is Hepacivirus hominis. Description: Inhibition of (CAG)33/FF/HCV/Ren.pA51 mRNA cap-dependent translation assessed as reduction in firefly level at […] after 60 mins by dual luciferase reporter gene assay. (In general: A reporter such as luciferase makes a cellular process visible.)
For data set [3], the system named is Hepacivirus hominis. Description: Inhibition of (CAG)33/FF/HCV/Ren.pA51 mRNA cap-independent translation assessed as reduction in renilla level at […] after 60 mins by dual luciferase reporter gene assay.
Data set [4] deals with Plasmodium falciparum. Description: Antimalarial activity against chloroquine-resistant Plasmodium falciparum Dd2 assessed as reduction in parasite growth at 20 uM incubated for 72 hrs by DAPI saining based fluorescence assay. It is filed as functional, organism-based. In outline:
(§1)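 P. falciparum Dd2 (chloroquine-resistant) growth read by high-content imaging. Isolates were screened at a single 40 μM concentration, and some were also given at 20 μM. Values are percentage growth inhibition, as the mean of at least two independent measurements.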

The subject of data set [5] is Plasmodium falciparum. Description: Antimalarial activity against chloroquine-sensitive Plasmodium falciparum 3D7 assessed as reduction in parasite growth at 20 uM incubated for 72 hrs by DAPI staining based fluorescence assay. In kind it is functional, organism-based. An outline of the steps:
(§2)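 Asexual P. falciparum 3D7 growth read by a high-content imaging assay. Each compound was tested at one concentration: 20 μM for line 1 and 40 μM for line 2. The value is percentage growth inhibition. The 20 μM values are the mean of at least two independent measurements.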

Data set [6] can be described thus: Cytotoxicity against HEK293 cells assessed as growth inhibition at 40 uM relative to control. In kind it is cell-based. The conditions noted are these: human, read-out: GI.
Data set [7] relates to Plasmodium falciparum. As to the kind of experiment: Antimalarial activity against chloroquine-resistant Plasmodium falciparum Dd2 assessed as reduction in parasite growth incubated for 72 hrs by DAPI staining based fluorescence assay. In kind it is functional, organism-based. As to conditions: Dd2, 72 h.
Data set [8] has as its system Plasmodium falciparum. As to the kind of experiment: Antimalarial activity against chloroquine-sensitive Plasmodium falciparum 3D7 assessed as reduction in parasite growth at 40 uM incubated for 72 hrs by DAPI staining based fluorescence assay. In kind it is functional, organism-based. In outline:
as §2

Data set [9] relates to Plasmodium falciparum. As to the kind of experiment: Antimalarial activity against chloroquine-resistant Plasmodium falciparum Dd2 assessed as reduction in parasite growth at 40 uM incubated for 72 hrs by DAPI staining based fluorescence assay. In kind it is functional, organism-based. In outline:
as §1

Data set [10] concerns Plasmodium falciparum 3D7. Description: Selectivity ratio of IC50 for HEK293 cells to IC50 for antimalarial activity against Plasmodium falciparum 3D7. As to conditions: human, HEK293 cells versus Plasmodium falciparum 3D7.
The subject of the next data set is HEK293. As to the kind of experiment: Cytotoxicity against HEK293 cells. It is filed as cell-based. The conditions noted are these: Homo sapiens.

Activity calls are given as the source filed them. No cut-off for these calls is given here.

As for `O=C1C=C/C(=C/[C@H](O)COC(=O)c2ccccc2)O1`, the half-inhibitory concentration (IC50) in the data set with Plasmodium falciparum [1] was found to be 3.7 µM. Moreover, the inhibition result in the data set with Hepacivirus hominis [2] and in the data set with Hepacivirus hominis [3] was “inactive” throughout.
Regarding `O=C1C[C@@H](c2ccccc2)Oc2cc(O)c(Cc3ccccc3O)c(O)c21`, the outcome with Plasmodium falciparum [4] and in the data set on Plasmodium falciparum [5] was Active.
For the compound `O=C1C=C/C(=C/[C@H](O)CO)O1`, the IC50 in the data set on Plasmodium falciparum [1] is 10.5 µM.
With `O=C1C[C@@H](c2ccccc2)Oc2c(Cc3ccccc3O)c(O)c(Cc3ccccc3O)c(O)c21` [DICHAMANETIN], the inhibition at 40 µM in data set [6] is 75%. The IC50 in the data set with Plasmodium falciparum [1] stood at 9.3 µM; with Plasmodium falciparum [7], 6.7 µM.
For the compound `O=C1C[C@@H](c2ccccc2)Oc2c(Cc3cccc(O)c3O)c(O)c(Cc3cccc(O)c3O)c(O)c21`, the outcome in the data set on Plasmodium falciparum [8] and in the data set with Plasmodium falciparum [9] was inactive. For the same compound, the inhibition result in the data set on Hepacivirus hominis [2] and in the data set with Hepacivirus hominis [3] was “inactive” in each case.
With `C[C@@](O)(COC(=O)/C=C/c1ccccc1)[C@H](O)COC(=O)c1ccccc1`, the result in the data set on Plasmodium falciparum [8] and in the data set on Plasmodium falciparum [9] was inactive.
With `O=c1cc(-c2ccccc2)oc2c(Cc3cccc(O)c3O)c(O)cc(O)c12`, the result in the data set with Plasmodium falciparum [4] and in the data set on Plasmodium falciparum [5] was Active. The inhibition entry with Hepacivirus hominis [2] and in the data set on Hepacivirus hominis [3] was “inactive” in each case.
With `O=C1C[C@@H](c2ccccc2)Oc2c(Cc3ccccc3O)c(O)cc(O)c21`, the result in the data set on Plasmodium falciparum [4] and in the data set with Plasmodium falciparum [5] was Active.
For `COC(=O)/C=C/C(=O)C[C@H](O)COC(=O)c1ccccc1`, the inhibition at 40 µM in data set [6] was determined as 100%. Besides, the IC50 was found to be 1.4 µM with Plasmodium falciparum [1] and 4.1 µM in the data set with Plasmodium falciparum [7]. In addition, the inhibition entry in the data set with Hepacivirus hominis [2] and in the data set on Hepacivirus hominis [3] was “inactive” in each case.
As for `CC(=O)O[C@@H](/C=C1/C=CC(=O)O1)COC(=O)c1ccccc1`, the IC50 was determined as 4.8 µM in the data set on Plasmodium falciparum [1], 6.7 µM with Plasmodium falciparum [7] and 11.8 µM in the data set with HEK293. In addition, the selectivity ratio in [10] stood at 3.
As to `O=c1cc(-c2ccccc2)oc2cc(O)cc(O)c12`, the outcome in the data set with Plasmodium falciparum [4] and in the data set on Plasmodium falciparum [5] was Active. Besides, the inhibition result in the data set with Hepacivirus hominis [2] and in the data set on Hepacivirus hominis [3] was “inactive” each time.
For the compound `CC(C)=CCC[C@@H](C)[C@H]1C[C@H](O)[C@@]2(C)C3=CC[C@H]4C(C)(C)[C@@H](O)CC[C@]4(C)C3=CC[C@]12C`, the outcome in the data set on Plasmodium falciparum [8] and in the data set with Plasmodium falciparum [9] was inactive.
With `O=C1C[C@@H](c2ccccc2)Oc2cc(O)c(Cc3cccc(O)c3O)c(O)c21`, the outcome in the data set with Plasmodium falciparum [4] and with Plasmodium falciparum [5] was Active. The inhibition result in the data set on Hepacivirus hominis [2] and in the data set with Hepacivirus hominis [3] was “inactive” throughout.
Turning to `O=C1C[C@@H](c2ccccc2)Oc2cc(O)cc(O)c21`, the result with Plasmodium falciparum [8] and in the data set on Plasmodium falciparum [9] was inactive.

For orientation: IC50 means the midpoint of a concentration-inhibition curve.
